This note sets out measurements from ChEMBL document CHEMBL3098124, “Design, synthesis and anti-Alzheimer properties of dimethylaminomethyl-substituted curcumin derivatives” (Bioorg Med Chem Lett, 2014).

Each structure is given as a SMILES string.

Data set [1] is described as follows: Aqueous solubility of the compound. It is filed as physicochemical.
A short description of data set [2]: n-octanol-water partition coefficient, log P of the compound by HPLC analysis. It is filed as physicochemical. In outline: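 Experimental logP determined in an octanol–water system for two representative compounds. All other values were calculated in silico.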
Data set [3] can be described thus: Chemical stability of the compound in PBS at pH 7.4 at […] measured up to 120 mins by absorption spectroscopic analysis in absence of 0.1% FBS. Particulars: buffer, pH 7.4, 2 h. The class given is physicochemical. In a few lines: (§1)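 Visible absorption at 410 nm tracked over time in phosphate-buffered solution, pH 7.4, under daylight. FBS was 0.1% for line 5 and absent for line 4. Stability expressed as A/A0, with A0 the absorbance at 0 min.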

A short description of data set [4]: Chemical stability of the compound in PBS at pH 7.4 at […] measured up to 120 mins by absorption spectroscopic analysis in presence of 0.1% FBS. The class given is physicochemical. The following applies: buffer, pH 7.4, 2 h. In outline:
as §1

Data set [5] in a line: Antioxidant activity assessed as galvinoxyl free radical scavenging activity after 19 hrs. It is filed as functional. In outline: (§2)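 In vitro scavenging of DPPH or galvinoxyl radicals by a literature method. IC50 reported in µM as mean ± S.E.M.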
The subject of data set [6] is Radical scavenging activity. The data set is described as follows: Antioxidant activity assessed as DPPH free radical scavenging activity after 4 hrs. The class given is functional. In outline:
as §2
On the technique in general: The DPPH test is a chemical assay of radical scavenging.

Data set [7] deals with Amyloid-beta precursor protein (Homo sapiens) (UniProt P05067). Description: Inhibition of amyloid beta-42 self-aggregation (unknown origin) after 1 hr by ThT fluorescence assay. In outline:
(§3)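 Aβ42 self-aggregation read by Thioflavin T fluorescence. Test concentrations were 5, 50 and 100 µM. Each result is the mean of 3 measurements ± SEM. Statistics by one-way ANOVA with Tukey's multiple comparison test against Aβ alone.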

Data set [8] shares this target. The data set is described as follows: Inhibition of amyloid beta-42 self-aggregation (unknown origin) at 100 uM after 1 hr by ThT fluorescence assay relative to control. In a few lines:
as §3

Data set [9] shares this target. The data set is described as follows: Inhibition of amyloid beta-42 self-aggregation (unknown origin) at 50 uM after 1 hr by ThT fluorescence assay relative to control. In outline:
as §3

Chain of Amyloid-beta precursor protein (Homo sapiens) (P05067 whole entry): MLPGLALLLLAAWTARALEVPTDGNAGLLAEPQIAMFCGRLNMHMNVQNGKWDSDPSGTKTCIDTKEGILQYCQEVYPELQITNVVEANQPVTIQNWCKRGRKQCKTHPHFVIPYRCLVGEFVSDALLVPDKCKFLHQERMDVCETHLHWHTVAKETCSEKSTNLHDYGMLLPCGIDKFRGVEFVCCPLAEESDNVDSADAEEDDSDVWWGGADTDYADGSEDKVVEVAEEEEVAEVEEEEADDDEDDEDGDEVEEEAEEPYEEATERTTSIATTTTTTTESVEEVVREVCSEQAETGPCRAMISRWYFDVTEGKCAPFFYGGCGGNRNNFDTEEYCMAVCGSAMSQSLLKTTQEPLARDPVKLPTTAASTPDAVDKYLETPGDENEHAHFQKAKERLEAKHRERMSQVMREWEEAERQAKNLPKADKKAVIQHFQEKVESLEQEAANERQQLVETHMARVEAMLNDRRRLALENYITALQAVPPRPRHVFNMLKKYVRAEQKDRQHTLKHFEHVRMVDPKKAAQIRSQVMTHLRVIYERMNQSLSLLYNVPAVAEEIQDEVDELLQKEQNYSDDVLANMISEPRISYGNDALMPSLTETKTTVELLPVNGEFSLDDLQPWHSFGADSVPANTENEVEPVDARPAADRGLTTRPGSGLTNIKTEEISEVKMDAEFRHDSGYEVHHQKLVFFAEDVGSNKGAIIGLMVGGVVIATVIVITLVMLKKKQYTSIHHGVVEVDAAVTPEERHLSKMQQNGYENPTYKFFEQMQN

The solubility is the dissolved amount per volume that the medium holds. Higher therefore signals much dissolved substance. With `COc1cc(/C=C/C(O)=C/C(=O)/C=C/c2ccc(O)c(CN(C)C)c2)ccc1O.Cl`, the solubility in data set [1] was found to be 1200 µg/mL.
As a reminder, the logP is a log measure of how a compound divides between an organic and an aqueous phase. Low values mean lower lipophilicity, high ones higher lipophilicity. For orientation: IC50 means the point on the concentration scale where inhibition reaches its midpoint. As to `CN(C)Cc1cc(/C=C/C(=O)/C=C(O)/C=C/c2ccc(O)c(CN(C)C)c2)ccc1O` [listing 1 of 2 here], in [2], the log partition coefficient (logP) was determined as 3.48. The Stability entry in [3] and in data set [4] was “Stable” in each case. Further, the IC50 was 4.9 µM in data set [5] and 1.6 µM in [6].
`COc1ccc(/C=C/C(O)=C/C(=O)/C=C/c2ccc(O)c(CN(C)C)c2)cc1OC`: the values for the IC50 in data set [5] and in [6] were 27.4 µM and 29.9 µM, respectively.
What is called inhibition is the share of the control response that was lost under treatment. Consider `COc1cc(/C=C/C(=O)CC(=O)/C=C/c2ccc(O)c(OC)c2)ccc1O`, for which the inhibition result is “Dose-dependent effect” in [7], 29% in data set [8] and 24% in [9].
As to `CN(C)Cc1cc(/C=C/C(=O)/C=C(O)/C=C/c2cccc(O)c2)ccc1O`, the IC50 in data set [5] was 6.9 µM; in data set [6], 4 µM.
The corresponding values for `CN(C)Cc1cc(/C=C/C(=O)/C=C(O)/C=C/c2ccc(O)cc2)ccc1O` are 7.6 µM and 1.5 µM.
The corresponding values for `CN(C)Cc1cc(/C=C/C(=O)/C=C(O)/C=C/c2ccc(F)cc2)ccc1O` are 22.3 µM and 24.1 µM.
The corresponding values for `COc1ccc(/C=C/C(O)=C/C(=O)/C=C/c2ccc(O)c(CN(C)C)c2)cc1` are 11.9 µM and 15.1 µM.
Turning to `CN(C)Cc1cc(/C=C/C(=O)/C=C(O)/C=C/c2ccc(O)c(CN(C)C)c2)ccc1O` [listing 2 of 2 here], the inhibition entry was “Dose-dependent effect” in data set [7], 32% in data set [8] and 28% in data set [9].
Take `CN(C)Cc1cc(/C=C/C(=O)/C=C(O)/C=C/c2ccc(O)c(CN(C)C)c2)ccc1O.Cl.Cl`: in data set [1], the concentration in solution (solubility) came to 16700 µg/mL.
Take `CN(C)Cc1cc(/C=C/C(=O)/C=C(O)/C=C/c2ccc(Cl)cc2)ccc1O`: the IC50 was 41.1 µM in [5] and 11.1 µM in [6].
For `Cc1ccc(/C=C/C(O)=C/C(=O)/C=C/c2ccc(O)c(CN(C)C)c2)cc1`, in that order: 22 µM and 18.7 µM.
Molecule `COc1cc(/C=C/C(O)=C/C(=O)/C=C/c2ccc(O)c(CN(C)C)c2)ccc1O` returned a logP in data set [2] of 3.65.
